{"source": "ChEMBL document CHEMBL4325893", "about": "“Synthesis and antibacterial profiles of targeted triclosan derivatives” (2019)", "key": {"Aeromonas hydrophila": {"system": "Aeromonas hydrophila", "experiment": "Antibacterial activity against Aeromonas hydrophila OCC 778 after 18 hrs", "type": "functional", "conditions": "OCC 778, 18 h", "how_it_was_run": "(§1)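 Broth microdilution in Nutrient Broth No. 2; stocks in ethanol diluted to 0.01–128 µg/ml (triclosan) or 0.25–256 µg/ml (glycosides). Overnight 37 °C NB2 cultures diluted 1 in 10^4 in saline and added to the dilutions. Incubation at 37 °C with agitation, OD read every 15 min; MIC is the lowest concentration preventing any OD rise after 18 h.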"}, "Citrobacter freundii [1]": {"system": "Citrobacter freundii", "experiment": "Antibacterial activity against Citrobacter freundii OCC 851 after 18 hrs", "type": "functional", "conditions": "OCC 851, 18 h", "how_it_was_run": "as §1"}, "Cronobacter sakazakii": {"system": "Cronobacter sakazakii", "experiment": "Antibacterial activity against Cronobacter sakazakii 29544 after 18 hrs", "type": "functional", "conditions": "Cronobacter sakazakii, 29544, 18 h", "how_it_was_run": "as §1"}, "Klebsiella aerogenes [2]": {"system": "Klebsiella aerogenes", "experiment": "Antibacterial activity against Enterobacter aerogenes ATCC 13048 after 18 hrs", "type": "functional", "conditions": "ATCC 13048, 18 h", "how_it_was_run": "as §1"}, "[3]": {"experiment": "Antibacterial activity against Enterobacter cloacae ATCC 13047 after 18 hrs", "type": "functional, Enterobacter cloacae subsp. cloacae", "conditions": "ATCC 13047, 18 h", "how_it_was_run": "as §1"}, "Escherichia coli [4]": {"system": "Escherichia coli", "experiment": "Antibacterial activity against Escherichia coli ATCC 8739 after 18 hrs", "type": "functional", "conditions": "ATCC 8739, 18 h", "how_it_was_run": "as §1"}, "Escherichia coli [5]": {"system": "Escherichia coli", "experiment": "Antibacterial activity against Escherichia coli ATCC 10536 after 18 hrs", "type": "functional", "conditions": "ATCC 10536, 18 h", "how_it_was_run": "as §1"}, "Escherichia coli [6]": {"system": "Escherichia coli", "experiment": "Antibacterial activity against Escherichia coli ATCC 11775 after 18 hrs", "type": "functional", "how_it_was_run": "as §1"}, "Escherichia coli [7]": {"system": "Escherichia coli", "experiment": "Antibacterial activity against Escherichia coli ATCC 25922 after 18 hrs", "type": "functional", "conditions": "ATCC 25922, 18 h", "how_it_was_run": "as §1"}, "Escherichia coli [8]": {"system": "Escherichia coli", "experiment": "Antibacterial activity against Escherichia coli ATCC 35218 after 18 hrs", "type": "functional", "conditions": "ATCC 35218, 18 h", "how_it_was_run": "as §1"}, "Escherichia coli [9]": {"system": "Escherichia coli", "experiment": "Antibacterial activity against Escherichia coli 700728 after 18 hrs", "type": "functional", "conditions": "Escherichia coli, 700728, 18 h", "how_it_was_run": "as §1"}, "Escherichia coli [10]": {"system": "Escherichia coli", "experiment": "Antibacterial activity against Escherichia coli NCTC 13216 after 18 hrs", "type": "functional", "conditions": "NCTC 13216, 18 h", "how_it_was_run": "as §1"}, "Escherichia coli [11]": {"system": "Escherichia coli", "experiment": "Antibacterial activity against Escherichia coli OCC 122 after 18 hrs", "type": "functional", "conditions": "OCC 122, 18 h", "how_it_was_run": "as §1"}, "Escherichia hermannii": {"system": "Escherichia hermannii", "experiment": "Antibacterial activity against Escherichia hermannii 33650 after 18 hrs", "type": "functional", "conditions": "Atlantibacter hermannii, 33650, 18 h", "how_it_was_run": "as §1"}, "Hafnia alvei": {"system": "Hafnia alvei", "experiment": "Antibacterial activity against Hafnia alvei 13337 after 18 hrs", "type": "functional", "conditions": "Hafnia alvei, 13337, 18 h", "how_it_was_run": "as §1"}, "Klebsiella aerogenes [12]": {"system": "Klebsiella aerogenes", "experiment": "Antibacterial activity against Klebsiella aerogenes NCTC 8167 after 18 hrs", "type": "functional", "conditions": "NCTC 8167, 18 h", "how_it_was_run": "as §1"}, "Klebsiella pneumoniae [13]": {"system": "Klebsiella pneumoniae", "experiment": "Antibacterial activity against Klebsiella pneumoniae ATCC 10031 after 18 hrs", "type": "functional", "conditions": "ATCC 10031, 18 h", "how_it_was_run": "as §1"}, "Proteus mirabilis": {"system": "Proteus mirabilis", "experiment": "Antibacterial activity against Proteus mirabilis ATCC 12453 after 18 hrs", "type": "functional", "conditions": "ATCC 12453, 18 h", "how_it_was_run": "as §1"}, "Proteus vulgaris": {"system": "Proteus vulgaris", "experiment": "Antibacterial activity against Proteus vulgaris OCC 195 after 18 hrs", "type": "functional", "conditions": "OCC 195, 18 h", "how_it_was_run": "as §1"}, "Pseudomonas aeruginosa": {"system": "Pseudomonas aeruginosa", "experiment": "Antibacterial activity against Pseudomonas aeruginosa ATCC 27853 after 18 hrs", "type": "functional", "conditions": "ATCC 27853, 18 h", "how_it_was_run": "as §1"}, "Klebsiella pneumoniae [14]": {"system": "Klebsiella pneumoniae", "experiment": "Antibacterial activity against Klebsiella pneumoniae ATCC 13883 after 18 hrs", "type": "functional", "conditions": "ATCC 13883, 18 h", "how_it_was_run": "as §1"}, "Citrobacter freundii [15]": {"system": "Citrobacter freundii", "experiment": "Antibacterial activity against Citrobacter freundii 8090 after 18 hrs", "type": "functional", "conditions": "Citrobacter freundii, 8090, 18 h", "how_it_was_run": "as §1"}, "Serratia marcescens": {"system": "Serratia marcescens", "experiment": "Antibacterial activity against Serratia marcescens OCC 217 after 18 hrs", "type": "functional", "conditions": "OCC 217, 18 h", "how_it_was_run": "as §1"}, "Bacillus cereus": {"system": "Bacillus cereus", "experiment": "Antibacterial activity against Bacillus cereus ATCC 14579 after 18 hrs", "type": "functional", "conditions": "ATCC 14579, 18 h", "how_it_was_run": "as §1"}, "Bacillus subtilis": {"system": "Bacillus subtilis", "experiment": "Antibacterial activity against Bacillus subtilis NCTC 10073 after 18 hrs", "type": "functional", "conditions": "NCTC 10073, 18 h", "how_it_was_run": "as §1"}, "Enterococcus faecalis [16]": {"system": "Enterococcus faecalis", "experiment": "Antibacterial activity against Enterococcus faecalis ATCC 29212 after 18 hrs", "type": "functional", "conditions": "ATCC 29212, 18 h", "how_it_was_run": "as §1"}, "Enterococcus faecalis [17]": {"system": "Enterococcus faecalis", "experiment": "Antibacterial activity against Enterococcus faecalis ATCC 33186 after 18 hrs", "type": "functional", "conditions": "ATCC 33186, 18 h", "how_it_was_run": "as §1"}, "Enterococcus faecium": {"system": "Enterococcus faecium", "experiment": "Antibacterial activity against Enterococcus faecium ATCC 19434 after 18 hrs", "type": "functional", "conditions": "ATCC 19434, 18 h", "how_it_was_run": "as §1"}}, "data": [{"smiles": "OC[C@H]1O[C@H](Oc2cc(Cl)ccc2Oc2ccc(Cl)cc2Cl)[C@H](O)[C@@H](O)[C@H]1O", "values": [{"measurement": "MIC", "setting": "Aeromonas hydrophila", "value": "> 256", "unit": "µg/mL"}, {"measurement": "MIC", "setting": "Citrobacter freundii [1]", "value": 64, "unit": "µg/mL"}, {"measurement": "MIC", "setting": "Cronobacter sakazakii", "value": 128, "unit": "µg/mL"}, {"measurement": "MIC", "setting": "Klebsiella aerogenes [2]", "value": 128, "unit": "µg/mL"}, {"measurement": "MIC", "setting": "[3]", "value": 32, "unit": "µg/mL"}, {"measurement": "MIC", "setting": "Escherichia coli [4]", "value": "16 to 64", "unit": "µg/mL"}, {"measurement": "MIC", "setting": "Escherichia coli [5]", "value": "16 to 64", "unit": "µg/mL"}, {"measurement": "MIC", "setting": "Escherichia coli [6]", "value": "16 to 64", "unit": "µg/mL"}, {"measurement": "MIC", "setting": "Escherichia coli [7]", "value": "16 to 64", "unit": "µg/mL"}, {"measurement": "MIC", "setting": "Escherichia coli [8]", "value": "16 to 64", "unit": "µg/mL"}, {"measurement": "MIC", "setting": "Escherichia coli [9]", "value": "16 to 64", "unit": "µg/mL"}, {"measurement": "MIC", "setting": "Escherichia coli [10]", "value": "16 to 64", "unit": "µg/mL"}, {"measurement": "MIC", "setting": "Escherichia coli [11]", "value": "16 to 64", "unit": "µg/mL"}, {"measurement": "MIC", "setting": "Escherichia hermannii", "value": 32, "unit": "µg/mL"}, {"measurement": "MIC", "setting": "Hafnia alvei", "value": 16, "unit": "µg/mL"}, {"measurement": "MIC", "setting": "Klebsiella aerogenes [12]", "value": 32, "unit": "µg/mL"}, {"measurement": "MIC", "setting": "Klebsiella pneumoniae [13]", "value": 1, "unit": "µg/mL"}, {"measurement": "MIC", "setting": "Proteus mirabilis", "value": 32, "unit": "µg/mL"}, {"measurement": "MIC", "setting": "Proteus vulgaris", "value": 64, "unit": "µg/mL"}, {"measurement": "MIC", "setting": "Pseudomonas aeruginosa", "value": "> 256", "unit": "µg/mL"}, {"measurement": "MIC", "setting": "Klebsiella pneumoniae [14]", "value": 1, "unit": "µg/mL"}, {"measurement": "MIC", "setting": "Citrobacter freundii [15]", "value": 64, "unit": "µg/mL"}, {"measurement": "MIC", "setting": "Serratia marcescens", "value": "> 256", "unit": "µg/mL"}, {"measurement": "MIC", "setting": "Bacillus cereus", "value": "> 256", "unit": "µg/mL"}, {"measurement": "MIC", "setting": "Bacillus subtilis", "value": 256, "unit": "µg/mL"}, {"measurement": "MIC", "setting": "Enterococcus faecalis [16]", "value": "> 256", "unit": "µg/mL"}, {"measurement": "MIC", "setting": "Enterococcus faecalis [17]", "value": "> 256", "unit": "µg/mL"}, {"measurement": "MIC", "setting": "Enterococcus faecium", "value": "> 256", "unit": "µg/mL"}]}]}
